ChEMBL document CHEMBL3120102, “Structure-based design, synthesis and biological evaluation of novel anthra[1,2-d]imidazole-6,11-dione homologues as potential antitumor agents” (2013)

What was measured:
[1] = molecular target: Telomerase reverse transcriptase (Homo sapiens) (UniProt O14746); test: Inhibition of human tert transcriptional activity assessed as SEAP activity at 100 uM after 24 hrs by SEAP reporter assay; parameters: scale not given: the % may be the effect or the level left
Outline: (§1)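 Reporter assay for hTERT transcriptional activity using secreted alkaline phosphatase. About 2 × 10³ cells per well were grown for 24 h at 37 °C, then given fresh medium. Buffer was added to the medium: 2 M diethanolamine, 1 mM MgCl2 and 20 mM L-homoarginine. p-Nitrophenyl phosphate was added to 12 mM final. The rate of absorbance increase was read at 405 nm.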

[2] = molecular target: Telomerase reverse transcriptase (Homo sapiens) (UniProt O14746); test: Inhibition of human tert transcriptional activity assessed as SEAP activity at 10 uM after 24 hrs by SEAP reporter assay; parameters: scale not given: the % may be the effect or the level left; outline: as §1
[3] = molecular target: Telomerase reverse transcriptase (Homo sapiens) (UniProt O14746); test: Inhibition of human tert transcriptional activity assessed as SEAP activity at 1 uM after 24 hrs by SEAP reporter assay; parameters: scale not given: the % may be the effect or the level left; outline: as §1
[4] = Cytotoxicity against human H1299 cells assessed as cell viability at 100 uM after 48 hrs by MTT assay; assay type: functional; settings: NCI-H1299, 48 h, read-out: Activity
Outline: (§2)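 About 2×10³ H1299 cells per well were grown for 24 h at 37 °C in 5% CO2. Compound was dissolved in DMSO immediately before use, diluted in complete medium and left on cells for 48 h. MTT was then added for 4 h at 37 °C, followed by SDS/DMF lysis buffer for 16 h at 37 °C. Absorbance was read at 550 nm.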

[5] = Cytotoxicity against human H1299 cells assessed as cell viability at 10 uM after 48 hrs by MTT assay; assay type: functional; settings: NCI-H1299, 48 h, read-out: Activity; outline: as §2
[6] = Cytotoxicity against human H1299 cells assessed as cell viability at 1 uM after 48 hrs by MTT assay; assay type: functional; settings: NCI-H1299, 48 h, read-out: Activity; outline: as §2

Sequence of Telomerase reverse transcriptase (Homo sapiens) (O14746 whole entry): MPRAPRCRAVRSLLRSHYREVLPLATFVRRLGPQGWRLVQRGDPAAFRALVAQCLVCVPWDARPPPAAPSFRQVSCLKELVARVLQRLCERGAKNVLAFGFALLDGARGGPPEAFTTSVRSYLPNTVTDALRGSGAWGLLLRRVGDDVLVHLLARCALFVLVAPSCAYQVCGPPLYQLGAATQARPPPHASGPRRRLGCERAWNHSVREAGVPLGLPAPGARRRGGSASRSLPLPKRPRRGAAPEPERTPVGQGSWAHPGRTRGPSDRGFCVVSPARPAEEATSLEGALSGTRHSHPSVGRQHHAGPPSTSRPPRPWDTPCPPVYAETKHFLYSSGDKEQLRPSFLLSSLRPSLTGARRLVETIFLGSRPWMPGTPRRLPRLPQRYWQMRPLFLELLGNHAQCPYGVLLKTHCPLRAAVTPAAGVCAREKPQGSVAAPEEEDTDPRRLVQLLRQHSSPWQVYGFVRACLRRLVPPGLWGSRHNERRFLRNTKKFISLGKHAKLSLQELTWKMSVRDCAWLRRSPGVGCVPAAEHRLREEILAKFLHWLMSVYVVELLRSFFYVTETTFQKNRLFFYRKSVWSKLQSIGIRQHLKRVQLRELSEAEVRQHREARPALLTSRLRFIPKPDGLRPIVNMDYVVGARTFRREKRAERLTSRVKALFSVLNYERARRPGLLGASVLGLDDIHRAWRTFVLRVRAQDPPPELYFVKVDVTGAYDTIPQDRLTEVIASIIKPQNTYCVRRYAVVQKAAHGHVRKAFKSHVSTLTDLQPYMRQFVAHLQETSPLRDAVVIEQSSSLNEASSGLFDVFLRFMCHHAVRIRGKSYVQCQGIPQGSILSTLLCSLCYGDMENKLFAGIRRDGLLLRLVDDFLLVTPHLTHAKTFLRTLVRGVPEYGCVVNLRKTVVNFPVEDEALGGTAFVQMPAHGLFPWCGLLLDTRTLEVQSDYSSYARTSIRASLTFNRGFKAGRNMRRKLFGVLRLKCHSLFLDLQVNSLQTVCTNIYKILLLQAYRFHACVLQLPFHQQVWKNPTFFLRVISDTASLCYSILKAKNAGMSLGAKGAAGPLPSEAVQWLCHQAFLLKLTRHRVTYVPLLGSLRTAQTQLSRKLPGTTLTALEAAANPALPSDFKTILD

SMILES	Activity [1] [%]	Activity [2] [%]	Activity [3] [%]	viability at 100 µM [4] [%]	viability at 10 µM [5] [%]	viability at 1 µM [6] [%]
COC(=O)/C=C/CSc1nc2ccc3c(c2[nH]1)C(=O)c1ccccc1C3=O	64	87	88	72	75	98
O=C1c2ccccc2C(=O)c2c1ccc1nc(SCCCN3CCCCC3)[nH]c21	8	50	85	38	70	71
C#CCSc1nc2ccc3c(c2[nH]1)C(=O)c1ccccc1C3=O	52	85	94	75	96	94
O=C1c2ccccc2C(=O)c2c1ccc1nc(SC(=O)N3CCCC3)[nH]c21	95	105	96	124	117	110
O=C1c2ccccc2C(=O)c2c1ccc1nc(SC(=O)N3CCCCC3)[nH]c21	81	104	98	116	116	97
C=CCSc1nc2ccc3c(c2[nH]1)C(=O)c1ccccc1C3=O	69	91	97	79	96	100
CCCN(CCC)C(=O)CSc1nc2ccc3c(c2[nH]1)C(=O)c1ccccc1C3=O	85	91	94	93	86	95
O=C1c2ccccc2C(=O)c2c1ccc1nc(SCCN3CCCCC3)[nH]c21	14	100	111	30	79	86
O=C1c2ccccc2C(=O)c2c1ccc1nc(SCCC(=O)N3CCOCC3)[nH]c21	45	97	105	50	102	99
O=C(Sc1nc2ccc3c(c2[nH]1)C(=O)c1ccccc1C3=O)c1cc(C(F)(F)F)ccc1C(F)(F)F	75	96	102	79	100	95
O=C1c2ccccc2C(=O)c2c1ccc1nc(SCC(=O)N3CCCC3)[nH]c21	64	100	100	62	102	89
O=C1c2ccccc2C(=O)c2c1ccc1nc(SCC(=O)N3CCOCC3)[nH]c21	40	87	103	70	88	91
O=C1c2c(O)ccc(O)c2C(=O)c2c(NCCNCCO)ccc(NCCNCCO)c21 [MITOXANTRONE]	7	10	21	0	0	24
O=C1c2ccccc2C(=O)c2c1ccc1nc(SCCCCCBr)[nH]c21	41	58	92	37	82	84
COc1cccc2c1C(=O)c1c(O)c3c(c(O)c1C2=O)C[C@@](O)(C(=O)CO)C[C@@H]3O[C@H]1C[C@H](N)[C@H](O)[C@H](C)O1 [DOXORUBICIN]	5	14	34	0	0	17
O=C1c2ccccc2C(=O)c2c1ccc1nc(SCCN3CCOCC3)[nH]c21	36	105	119	73	127	106
O=C1c2ccccc2C(=O)c2c1ccc1nc(SCCCCCCCl)[nH]c21	53	98	105	88	85	83
CN1CCN(C(=O)Sc2nc3ccc4c(c3[nH]2)C(=O)c2ccccc2C4=O)CC1	38	99	89	71	120	102
O=C1c2ccccc2C(=O)c2c1ccc1nc(SCCC(=O)N3CCCC3)[nH]c21	67	90	87	57	110	107
O=C1c2ccccc2C(=O)c2c1ccc1nc(SC(=O)N3CCOCC3)[nH]c21	71	87	93	90	94	89
CCN(CC)C(=O)CSc1nc2ccc3c(c2[nH]1)C(=O)c1ccccc1C3=O	49	93	96	54	90	97
Nc1ccc2c(c1N)C(=O)c1ccccc1C2=O	–	77	–	39	95	105

Second part, led by results:

Activity [1] [%]	Activity [2] [%]	Activity [3] [%]	SMILES	viability at 100 µM [4] [%]	viability at 10 µM [5] [%]	viability at 1 µM [6] [%]
89	100	104	Cc1cc(C(=O)Sc2nc3ccc4c(c3[nH]2)C(=O)c2ccccc2C4=O)c(C)o1	95	91	95
81	95	97	O=C(CCc1ccccc1)Sc1nc2ccc3c(c2[nH]1)C(=O)c1ccccc1C3=O	69	93	95
53	105	111	CCCCSc1nc2ccc3c(c2[nH]1)C(=O)c1ccccc1C3=O	77	135	82
64	98	97	CCN(CC)C(=O)CCSc1nc2ccc3c(c2[nH]1)C(=O)c1ccccc1C3=O	44	77	94
88	104	106	CCN(CC)C(=O)Sc1nc2ccc3c(c2[nH]1)C(=O)c1ccccc1C3=O	116	119	118
54	96	100	O=C1c2ccccc2C(=O)c2c1ccc1nc(SCCCCCl)[nH]c21	83	97	91
61	83	88	COC(=O)CCCSc1nc2ccc3c(c2[nH]1)C(=O)c1ccccc1C3=O	57	83	83
29	83	88	Cc1ccccc1CSc1nc2ccc3c(c2[nH]1)C(=O)c1ccccc1C3=O	76	81	88
81	92	98	O=C(Sc1nc2ccc3c(c2[nH]1)C(=O)c1ccccc1C3=O)c1ccccc1[N+](=O)[O-]	76	78	80
